According to ChEMBL document CHEMBL1142939, “Neopeltolide, a macrolide from a lithistid sponge of the family Neopeltidae” (J Nat Prod, 2007):
Converted amounts (≈) assume the structure as drawn.

Experiments:
Candida albicans [1] = assay: Antifungal activity against Candida albicans ATCC 44506 by broth dilution assay; type: functional
How it was run: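 Broth microdilution in 96-well plates, seeded at 10^3 cells/mL. Compound tested as 2-fold dilutions from 5 to 0.4 µg/mL. Incubated 37 °C for 24 h. MIC taken as the lowest concentration completely inhibiting growth. 5-Fluorocytosine served as antifungal control.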

A549 [2] = assay: Cell cycle arrest in A549 cells by accumulation at G1 phase at 1 nM; type: functional, Homo sapiens
[3] = Cytotoxicity against human NCI-ADR-RES cells by MTT assay; type: cell-based
How it was run: (§1)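 MTT cell proliferation assay following previously described protocols. Each sample assayed at least three times to derive the final IC50.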

A549 [4] = assay: Cell cycle arrest in A549 cells by accumulation at S phase at 1 nM; type: functional, Homo sapiens
A549 [5] = assay: Cell cycle arrest in A549 cells by accumulation at S phase at 0.1 nM; type: functional, Homo sapiens
A549 [6] = assay: Cell cycle arrest in A549 cells by accumulation at G1 phase at 10 nM; type: functional, Homo sapiens
[7] = Cytotoxicity against p53 mutated PANC1 cells ATCC CRL1469 by MTT assay; type: cell-based; details: human, panc-1; how it was run: as §1
A549 [8] = assay: Cell cycle arrest in A549 cells by accumulation at G2/M phase at 100 nM; type: functional, Homo sapiens
A549 [9] = assay: Cell cycle arrest in A549 cells by accumulation at G2/M phase at 0.1 nM; type: functional, Homo sapiens
A549 [10] = assay: Cell cycle arrest in A549 cells by accumulation at S phase at 100 nM; type: functional, Homo sapiens
A549 [11] = assay: Cell cycle arrest in A549 cells by accumulation at G1 phase at 0.1 nM; type: functional, Homo sapiens
A549 [12] = assay: Cell cycle arrest in A549 cells by accumulation at G2/M phase at 1 nM; type: functional, Homo sapiens
A549 [13] = assay: Cytotoxicity against human A549 cells ATCC CCL-185 by MTT assay; type: cell-based; how it was run: as §1
A549 [14] = assay: Cell cycle arrest in A549 cells by accumulation at S phase at 10 nM; type: functional, Homo sapiens
[15] = Cytotoxicity against mouse NCI-P388 cells by MTT assay; type: cell-based; how it was run: as §1
A549 [16] = assay: Cell cycle arrest in A549 cells by accumulation at G2/M phase at 10 nM; type: functional, Homo sapiens
DLD-1 = assay: Cytotoxicity against p53 mutated NCI-DLD1 cells by MTT assay; type: cell-based; details: human; how it was run: as §1
Candida albicans [17] = assay: Antifungal activity against Candida albicans ATCC 44506 at 25 ug/disk by agar diffusion assay; type: functional; details: read-out: IZ
How it was run: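 Sabouraud dextrose agar plates seeded with 10^5/mL C. albicans. Disks loaded with 25 µg compound, dried and placed on the agar. Incubated 37 °C for 24 h, then the growth-inhibition zone was measured. A nystatin disk (100 IU) ran on the same plate as control.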

A549 [18] = assay: Cell cycle arrest in A549 cells by accumulation at G1 phase at 100 nM; type: functional, Homo sapiens

Structure (SMILES): CCC[C@@H]1C[C@H](OC)C[C@H](C)C[C@@H]2C[C@@H](OC(=O)/C=C\CCc3coc(/C=C\CNC(=O)OC)n3)C[C@H](CC(=O)O1)O2 [NEOPELTOLIDE]
- MIC (Candida albicans [1]): 0.625 µg/mL (≈ 1.06 µM)
- Activity (A549 [2]): 46.11%
- IC50 [3]: 5.1 nM
- Activity (A549 [4]): 39.95%
- Activity (A549 [5]): 40.01%
- Activity (A549 [6]): 59.66%
- Activity [7]: Active
- Activity (A549 [8]): 14.95%
- Activity (A549 [9]): 13.59%
- Activity (A549 [10]): 22.02%
- Activity (A549 [11]): 46.4%
- Activity (A549 [12]): 13.94%
- IC50 (A549 [13]): 1.2 nM
- Activity (A549 [14]): 30.27%
- IC50 [15]: 0.56 nM
- Activity (A549 [16]): 10.07%
- Activity (DLD-1): Active
- zone of inhibition at 25 µg/disc (Candida albicans [17]): 17 mm
- Activity (A549 [18]): 63.03%

Structure (SMILES): CC(=O)O[C@H]1C(=O)[C@@]2(C)[C@H]([C@H](OC(=O)c3ccccc3)[C@]3(O)C[C@H](OC(=O)[C@H](O)[C@@H](NC(=O)c4ccccc4)c4ccccc4)C(C)=C1C3(C)C)[C@]1(OC(C)=O)CO[C@@H]1C[C@@H]2O [PACLITAXEL]
- Activity (A549 [8]): 98.44%
- Activity (A549 [10]): 0%
- Activity (A549 [18]): 1.56%
